Results gathered from unrelated publications.
Organism: Plasmodium falciparum
Effect on: parasite growth

COC1=CC(c2cccn2C)=NC1=Cc1ccc(CCCCCCCCCC(C)O)[nH]1 (stereo not shown)  IC50 (D6; blood stage): 2330 nM
Fc1ccc(-c2nc3c(N4CCCN(CC5CC5)CC4)nccc3[nH]2)cc1F  IC50 (NF54; blood stage): 20 nM
CCN(CC)CCCC(C)Nc1ccnc2cc(Cl)ccc12 (stereo not shown)  IC50 (3D7; 96 h; blood stage): 3 nM
Cc1cccc(C(=O)O)c1NC(=O)c1cccc(-c2ccccc2)c1  IC50 (resazurin; NF54; 48 h; gametocyte): 665 nM
COC(=O)c1ccc2c(c1)nc(C1CCNCC1)n2Cc1ccccc1  IC50 (NF54; blood stage): 3830 nM
O=C1C(O)=C([C@H]2CC[C@H](c3ccc(Cl)cc3)CC2)C(=O)c2ccccc21  IC50 (3D7; 72 h; blood stage): 0.4 nM
O=C(O)c1ccc(F)cc1NC(=O)c1ccccc1-c1ccccc1  IC50 (resazurin; NF54; 48 h; gametocyte): > 10000 nM
COc1cccc(N2CCN(C3=Nc4c(F)cccc4[C@H](CC(=O)O)N3c3cc(C(F)(F)F)ccc3OC)CC2)c1  IC50 (SYBR Green; blood stage): 9950 nM
C[C@@H]1CC[C@H]2[C@@H](C)C(=O)O[C@@H]3O[C@@]4(C)CC[C@@H]1[C@]32OO4  IC50 (W2; 72 h; drug-resistant strain, blood stage): 0.0038 µg/mL
O=C(Nc1c(F)cccc1C(=O)O)c1ccc(-c2ccccc2)cc1  IC50 (NF54; 48 h; blood stage): > 10000 nM
CS(=O)(=O)c1ccc2c(c1)nc(C1CCNCC1)n2Cc1ccccc1  IC50 (NF54; blood stage): > 10000 nM
c1ccc(Oc2ccc(-c3cc(C4CCOCC4)[nH]n3)cc2)cc1  IC50 (SYBR Green; blood stage): 70200 nM
C[C@@]12CCC[C@]3(C)C4=CC(=O)OCC4=C[C@@H](OC1=O)C23 (stereo partly shown)  IC50 (W2; 72 h; drug-resistant strain, blood stage): 0.2 µg/mL
C/C=C/C=C/C=C/c1c(O)cc(CC=C(C)C)c(O)c1C=O  IC50 (W2; 72 h; drug-resistant strain, blood stage): 1.1 µg/mL
O=C(Nc1ccccc1-c1nc2c(C(=O)O)cccc2o1)c1ccccc1  IC50 (SYBR Green; blood stage): 75800 nM
CCN(CC)CCCC(C)Nc1ccnc2cc(Cl)ccc12 (stereo not shown)  IC50 (D6; 72 h; blood stage): 0.016 µg/mL
COC1=CC(c2ccc[nH]2)=NC1=Cc1ccc(CCCCCCCCCCCCO)[nH]1  IC50 (D6; blood stage): 38 nM
NCCN(C(=O)c1ccc(Cl)cc1Cl)c1ccc(OCc2ccc(Cl)cc2)cc1  IC50 (SYBR Green; blood stage): 2810 nM
NCCCNc1nc2ccccc2n1Cc1ccccc1  IC50 (NF54; blood stage): 4090 nM
COc1cc(C)c(-c2ccc(O)c3c2C[C@@H](C)N[C@@H]3C)c2cccc(O)c12 (single isomer, unassigned)  IC50 (SYBR Green; NF54; blood stage): 38.4 nM
Cc1cc(NC(=O)Nc2ccc3c(c2)OC(F)(F)O3)cc(C(F)(F)F)n1  IC50 (NF54; blood stage): 290 nM
NCCCCNc1nc2cc(Cl)ccc2n1Cc1ccccc1  IC50 (NF54; blood stage): 1340 nM
Cc1ccc2oc(-c3cc(NC(=O)Cc4ccccc4)ccc3Cl)nc2c1  IC50 (SYBR Green; blood stage): 23400 nM
C=CCCCCCCCCCCCC(O)CC(O)CO (stereo not shown)  IC50 (D6; blood stage): 29.7 µg/mL
NC(N)=Nc1ccc(-c2ccc(-c3ccc(N=C(N)N)c(Cl)c3)o2)cc1Cl  IC50 (SYBR Green; blood stage): 249 nM
Clc1ccc2c(nc(N3CCNCC3)n2Cc2ccccc2)c1-c1ccncc1  IC50 (NF54; blood stage): 2170 nM
C[C@@H](c1cc(Cl)cc(Cl)c1)N(C)c1ncc2c(N)nc(N)nc2n1  IC50 (SYBR Green; blood stage): 8180 nM
FC(F)(F)c1ccc(CNCCNc2nc3cc(Cl)ccc3n2Cc2ccccc2)cc1  IC50 (NF54; blood stage): 2780 nM
C[C@@H]1CC[C@H]2[C@@H](C)C(=O)O[C@@H]3O[C@@]4(C)CC[C@@H]1[C@]32OO4  IC50 (W2; drug-resistant strain, blood stage): 0.009 µg/mL
CC(C)Cn1c(=O)n(C)c(=O)c2c(-c3cncn3C)n(Cc3cccc4ccccc34)nc21  IC50 (SYBR Green; blood stage): 4820 nM
CC[C@@H](C)[C@H]1O[C@@H](c2c(O)c(-c3ccccc3)cn(O)c2=O)[C@H](C)C[C@@H]1C  IC50 (W2; 72 h; drug-resistant strain, blood stage): 0.2 µg/mL
CC1=C(C)C(c2ccc[nH]2)=NC1=Cc1ccc(CCCCCCCCCC(C)O)[nH]1 (stereo not shown)  IC50 (D6; blood stage): 1080 nM
C[C@@H]1CC[C@H]2[C@@H](C)C(=O)O[C@@H]3O[C@@]4(C)CC[C@@H]1[C@]32OO4  IC50 (D6; 72 h; blood stage): 0.0047 µg/mL
COc1ccccc1-c1ccccc1C(=O)Nc1c(C)cccc1C(=O)O  IC50 (resazurin; NF54; 48 h; gametocyte): > 10000 nM
C#CCCCCCCCCCCCC(O)CC(O)CO (stereo not shown)  IC50 (D6; blood stage): 25.9 µg/mL
c1ccc(Cn2c(N3CCNCC3)nc3cc(-c4cc[nH]n4)ccc32)cc1  IC50 (NF54; blood stage): > 10000 nM
COc1cc(NC(C)CCCNC(=O)c2cccc(C(=O)NCCCC(C)Nc3cc(OC)cc4cccnc34)n2)c2ncccc2c1.Cl (stereo not shown)  IC50 (D6; blood stage): 2.2 µg/mL
CN1CCN(C2CCN(c3nccc4[nH]c(-c5cccc(C#N)c5)nc34)CC2)CC1  IC50 (NF54; blood stage): < 100 nM
c1ccc(Cn2c(N3CCNCC3)nc3cc(-c4ccncc4)ccc32)cc1  IC50 (NF54; blood stage): 1660 nM
CC(=O)Nc1ccc(-c2ccc3ncc4c(c3c2)n(-c2cccc(C(F)(F)F)c2)c(=O)n4C)cn1  IC50 (resazurin; 3D7; gametocyte): < 100 nM
